Measured values reported in ChEMBL document CHEMBL3576780, “Effects of resveratrol on benign prostatic hyperplasia by the regulation of inflammatory and apoptotic proteins” (2015).
Active and inactive are the calls of the source.

Tests used:
Type in all cases: functional, organism-based
Rattus norvegicus [1] = test: Reduction in proliferating cell nuclear antigen expression in prostate tissue in BPH-induced Sprague-Dawley rat model at 5 mg/kg, po daily for 4 weeks by Western blot analysis
Rattus norvegicus [2] = test: Reduction in prostate weight in BPH-induced Sprague-Dawley rat model at 5 mg/kg, po daily for 4 weeks in presence testosterone propionate of 10 mg/kg, intramuscular injection for 4 weeks; conditions: Prostate gland
Rattus norvegicus [3] = test: Increase in Bax expression in prostate tissue in BPH-induced Sprague-Dawley rat model at 1 mg/kg, ip daily for 4 weeks by Western blot analysis; conditions: Prostate gland
Method in brief: (§1)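 Prostate homogenized in lysis buffer, 30 μg protein run on SDS-PAGE, PVDF blot, antibody probing, ECL detection, β-actin internal control, densitometry. Mean ± SEM, n = 6 rats/group; one-way ANOVA with Dunnett's test.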

Rattus norvegicus [4] = test: Reduction in COX2 expression in prostate tissue in BPH-induced Sprague-Dawley rat model at 1 mg/kg, ip daily for 4 weeks by Western blot analysis; conditions: Prostate gland; method in brief: as §1
Rattus norvegicus [5] = test: Reduction in prostate weight in BPH-induced Sprague-Dawley rat model at 1 mg/kg, ip daily for 4 weeks in presence testosterone propionate of 10 mg/kg, intramuscular injection for 4 weeks; conditions: Prostate gland
Rattus norvegicus [6] = test: Reduction in Bcl-xL expression in prostate tissue in BPH-induced Sprague-Dawley rat model at 1 mg/kg, ip daily for 4 weeks by Western blot analysis; conditions: Prostate gland; method in brief: as §1
Rattus norvegicus [7] = test: Reduction in thickness of epithelium tissue in prostate tissue in BPH-induced Sprague-Dawley rat model at 1 mg/kg, ip daily for 4 weeks by Hematoxylin and eosin staining based microscopy; conditions: Prostate gland
Method in brief: (§2)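 Prostates fixed in 4% buffered formalin, paraffin embedded, cut at 4 μm, stained with H&E and imaged at original magnification 40×. Epithelial thickness measured by pathologists. Rats received testosterone propionate 10 mg/kg im daily for 4 weeks with daily treatment; n = 6 per group.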

Rattus norvegicus [8] = test: Reduction in Bcl2 to Bax ratio in prostate tissue in BPH-induced Sprague-Dawley rat model at 1 mg/kg, ip daily for 4 weeks by Western blot analysis; conditions: Prostate gland
Method in brief: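 Male Sprague-Dawley rats, BPH induced by daily im testosterone propionate 10 mg/kg for 4 weeks with daily dosing. Prostate lysate (30 μg protein) Western blotted; Bax and Bcl-2 band densities normalized to β-actin and expressed as Bax/Bcl-2 ratio. Mean ± SEM, n = 6 rats/group.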

Rattus norvegicus [9] = test: Reduction in proliferating cell nuclear antigen in prostate tissue expression in BPH-induced Sprague-Dawley rat model at 1 mg/kg, ip daily for 4 weeks by Western blot analysis; method in brief: as §1
Rattus norvegicus [10] = test: Reduction in iNOS expression in prostate tissue in BPH-induced Sprague-Dawley rat model at 1 mg/kg, ip daily for 4 weeks by Western blot analysis; conditions: Prostate gland
Rattus norvegicus [11] = test: Reduction in procaspase 3 expression in prostate tissue in BPH-induced Sprague-Dawley rat model at 1 mg/kg, ip daily for 4 weeks by Western blot analysis; conditions: Prostate gland; method in brief: as §1
Rattus norvegicus [12] = test: Reduction in prostate cell proliferation and gland development in BPH-induced Sprague-Dawley rat model at 1 mg/kg, ip daily for 4 weeks by Hematoxylin and eosin staining based microscopy; method in brief: as §2
Rattus norvegicus [13] = test: Reduction in 5alpha-reductase mRNA level in prostate tissue in BPH-induced Sprague-Dawley rat model at 1 mg/kg, ip daily for 4 weeks by quantitative real-time PCR analysis; conditions: Prostate gland
Method in brief: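 Prostate tissue 5α-reductase 2 mRNA quantified by real-time PCR in male Sprague-Dawley rats given testosterone propionate 10 mg/kg im daily for 4 weeks plus daily treatment; mean ± SEM, n = 6 rats/group.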

Rattus norvegicus [14] = test: Reduction in Bcl2 expression in prostate tissue in BPH-induced Sprague-Dawley rat model at 1 mg/kg, ip daily for 4 weeks by Western blot analysis; conditions: Prostate gland
Rattus norvegicus [15] = test: Reduction in PARP1 expression in prostate tissue in BPH-induced Sprague-Dawley rat model at 1 mg/kg, ip daily for 4 weeks by Western blot analysis; conditions: Prostate gland; method in brief: as §1

Measured: inhibition

CC(C)(C)NC(=O)[C@H]1CC[C@H]2[C@@H]3CC[C@H]4NC(=O)C=C[C@]4(C)[C@H]3CC[C@]12C
active: Rattus norvegicus [1] | Rattus norvegicus [2]

Oc1ccc(/C=C/c2cc(O)cc(O)c2)cc1
not listed: Rattus norvegicus [1] | Rattus norvegicus [2]
active: all other assays above
